Measurements reported in ChEMBL document CHEMBL5214977, “Discovery and Optimization of Quinoline Analogues as Novel Potent Antivirals against Enterovirus D68” (J Med Chem, 2022).
The source made the active and inactive calls. No cut-off for these calls is given here.

What was measured:
enterovirus D68 [1] = assay: Antiviral activity against Enterovirus-D68 STL-2014-12 infected in human RD cells assessed as reduction in virus induced cytopathic effect by measuring ATP level incubated for 72 hrs by cell titer-glo luminescent cell viability assay; format: functional, organism-based
How it was run: (§1)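 RD cells seeded at 1.5 × 10^4/well and grown 24 h, then given 100 TCID50 virus plus compound in 3-fold dilutions (0.01–200 μM). DMSO control. Incubated 37 °C for 72 h; ATP read by CellTiter-Glo luminescence and normalized to uninfected and infected controls. EC50 is the concentration giving 50% CPE reduction. Strains: STL-2014-12, US/KY/14-18953, US/MO/14-18947, Fermon.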

[2] = Selectivity index, ratio of CC50 for human RD cells to EC50 for Enterovirus-D68 STL-2014-12 infected in human RD cells to; format: toxicity, cell-based; conditions: for selectivity ratio: RD cells, read-out: Ratio CC50/EC50
How it was run: (§2)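 EC50 came from a CPE reduction assay. RD cells (1.5 × 10^4 per well, grown 24 h) were infected with 100 TCID50 of the named strain and given 3-fold dilutions from 0.01 to 200 μM. After 72 h at 37 °C, ATP was read by CellTiter-Glo and normalized to infected and uninfected controls. CC50 came from uninfected cells under the same dilutions, 72 h and ATP readout. SI = CC50/EC50.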

RD = assay: Cytotoxicity against human RD cells assessed as inhibition of cell viability by measuring ATP level incubated for 72 hrs by cell titer-glo luminescent cell viability assay; format: functional
How it was run: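 Uninfected RD cells seeded at 1.5 × 10^4/well and grown 24 h, then exposed to compound in 3-fold dilutions (0.01–200 μM), with DMSO as cell control. ATP read by CellTiter-Glo luminescence after 72 h; CC50 is the 50% cytotoxic concentration.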

enterovirus D68 [3] = assay: Antiviral activity against Enterovirus-D68 infected in human HeLa cells assessed as reduction in virus induced cytopathic effect incubated for […] by plaque reduction assay; format: functional, organism-based; conditions: Enterovirus D
enterovirus D68 [4] = assay: Antiviral activity against Enterovirus D68 infected in human RD cells assessed as inhibition of viral replication at 1 uM incubated for 1.5 hrs by crystal violet staining based plaque formation assay; format: functional, organism-based
How it was run: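 Overnight RD monolayers received serially diluted virus stock plus compound for 1.5 h. Supernatant was removed and cells were overlaid with 2× DMEM containing 2% low-melting agarose. At 72 hpi cells were fixed with 4% paraformaldehyde for 4 h at room temperature and stained with 1% crystal violet to count plaques.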

enterovirus D68 [5] = assay: Antiviral activity against Enterovirus D68 infected in human RD cells assessed as inhibition of VP1 expression level incubated for 12 hrs by Hoechst 33342 staining based immunofluorescence assay; format: functional, organism-based; conditions: dose 0.1-10 µM, DDE = dose-dependent effect
How it was run: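 RD cells were infected with EV-D68 at MOI 1 together with compound for 12 h. Cells were fixed in 4% formaldehyde for 30 min and permeabilized in 0.1% Triton X-100 for 30 min, then blocked with 5% bovine serum. Staining used rabbit anti-VP1 with an Alexa-546 secondary and 1 μM Hoechst33342 nuclear stain, imaged by fluorescence microscopy.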

enterovirus D68 [6] = assay: Antiviral activity against Enterovirus D68 infected in human RD cells assessed as inhibition of VP1 expression level incubated for 1.5 hrs by Western blot analysis; format: functional, organism-based; conditions: dose 0.1-10 µM, DDE = dose-dependent effect
How it was run: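 RD cells (8.0 × 10^4 per well) were grown for 24 h, then infected with EV-D68 at MOI 0.01 for 1.5 h with gradient-diluted compound or DMSO. Lysates were made at 12 hpi in RIPA buffer and run on 10% SDS-PAGE. Blots were probed with anti-EV-D68 VP1 and anti-tubulin antibodies, with HRP secondary and ECL detection.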

[7] = Selectivity index, ratio of CC50 for human RD cells to EC50 for Enterovirus-D68 fermon infected in human RD cells; format: toxicity, cell-based; conditions: read-out: Ratio CC50/EC50; how it was run: as §2
[8] = Selectivity index, ratio of CC50 for human RD cells to EC50 for Enterovirus-D68 US/MO/14-18947 infected in human RD cells; format: toxicity, cell-based; conditions: read-out: Ratio CC50/EC50; how it was run: as §2
enterovirus D68 [9] = assay: Antiviral activity against Enterovirus-D68 US/MO/14-18947 infected in human RD cells assessed as reduction in virus induced cytopathic effect by measuring ATP level incubated for 72 hrs by cell titer-glo luminescent cell viability assay; format: functional, organism-based; conditions: Enterovirus D, US/MO/14-18947, RD; how it was run: as §1
[10] = Selectivity index, ratio of CC50 for human RD cells to EC50 for Enterovirus-D68 US/KY/14-18953 infected in human RD cells; format: toxicity, cell-based; conditions: read-out: Ratio CC50/EC50; how it was run: as §2
enterovirus D68 [11] = assay: Antiviral activity against Enterovirus-D68 fermon infected in human RD cells assessed as reduction in virus induced cytopathic effect by measuring ATP level incubated for 72 hrs by cell titer-glo luminescent cell viability assay; format: functional, organism-based; conditions: Enterovirus D; how it was run: as §1
enterovirus D68 [12] = assay: Antiviral activity against Enterovirus-D68 US/KY/14-18953 infected in human RD cells assessed as reduction in virus induced cytopathic effect by measuring ATP level incubated for 72 hrs by cell titer-glo luminescent cell viability assay; format: functional, organism-based; conditions: Enterovirus D, US/KY/14-18953, RD; how it was run: as §1
[13] = Enterovirus D, STL-2014-12, RD, 72 h

Compound | EC50 (enterovirus D68 [1]; [13]) [nM] | selectivity ratio [2] | CC50 (RD) [nM] | other results
CCc1ccc(-c2ccc3ncc(-c4noc(C)n4)cc3c2)cc1 | 470 | > 16 | > 7400 | –
Cc1nc(-c2cnc3ccc(-c4ccc(N)nc4)cc3c2)no1 | 510 | > 15 | > 7400 | –
CCCc1ccc(-c2ccc3ncc(-c4noc(C)n4)cc3c2)cc1 | 780 | > 10 | > 7400 | –
CCc1nc(-c2cnc3ccc(-c4ccccc4N)cc3c2)no1 | 2350 | 9 | 2350 | –
CCc1nc(-c2cnc3ccc(-c4ccc(OC)cc4)cc3c2)no1 | 190 | > 13 | > 2500 | –
CCCCc1ccc(-c2ccc3ncc(-c4noc(CC)n4)cc3c2)cc1 | 180 | > 41 | > 7400 | –
CCCc1nc(-c2cnc3ccc(-c4ccc(N)cc4)cc3c2)no1 | 410 | > 2 | > 800 | –
CCOC(=O)c1cnc2ccc(-c3ccccc3)cc2c1 | 900 | > 8 | > 7400 | –
CCc1ccc(-c2ccc3ncc(-c4noc(CC)n4)cc3c2)cc1 | 590 | > 38 | > 22200 | –
FC(F)(F)c1nc(-c2cnc3ccc(-c4ccccc4)cc3c2)no1 | 750 | > 30 | > 22200 | –
FC(F)(F)c1nc(-c2cnc3ccc(-c4ccc(N5CCOCC5)cc4)cc3c2)no1 | 33900 | > 1 | > 22200 | –
COc1ccc(-c2ccc3ncc(-c4noc(C)n4)cc3c2)cc1 | 510 | > 131 | > 66700 | –
CCCc1ccc(-c2ccc3ncc(C(=O)OCC)cc3c2)cc1 | 1290 | > 6 | > 7400 | –
CC(C)(C)c1nc(-c2cnc3ccc(-c4ccc(N)cc4)cc3c2)no1 | 4220 | > 2 | > 7400 | –
FC(F)(F)c1nc(-c2cnc3ccc(-c4ccc(Cl)cc4)cc3c2)no1 | 24300 | > 8 | > 200000 | –
Cc1nc(-c2cnc3ccc(-c4ccccc4)cc3c2)no1 | 220 | > 11 | > 2500 | –
CC(C)c1ccc(-c2ccc3ncc(-c4noc(C(F)(F)F)n4)cc3c2)cc1 | 5080 | > 39 | > 200000 | –
CCc1nc(-c2cnc3ccc(-c4ccccc4)cc3c2)no1 | 170 | > 44 | > 7400 | –
Cc1nc(-c2cnc3ccc(-c4ccc(N)cc4)cc3c2)no1 | 280 | > 9 | > 2500 | –
CC(C)c1nc(-c2cnc3ccc(-c4ccc(N)cc4)cc3c2)no1 | 400 | > 2 | > 800 | –
CCOC(=O)c1ccc(OCCC2CCN(c3ccc(C)nn3)CC2)cc1 [PIRODAVIR] | – | – | – | EC50 (enterovirus D68 [3]): 1610 nM
Cc1nc(-c2cnc3ccc(-c4ccc(O)cc4)cc3c2)no1 | 460 | > 5 | > 2500 | –
CCc1nc(-c2cnc3ccc(-c4ccc(C)cc4)cc3c2)no1 | 610 | > 12 | > 7400 | –
CCc1nc(-c2cnc3ccc(-c4cccc(N)c4)cc3c2)no1 | 170 | > 44 | > 7400 | –

Compound | EC50 (enterovirus D68 [1]; [13]) [nM] | selectivity ratio [2] | CC50 (RD) [nM] | other results
CCc1nc(-c2cnc3ccc(-c4ccc(N)cc4)cc3c2)no1 [listing 1 of 2 here] | 100 | – | > 2500 | Ratio CC50/EC50 [2]: > 25
CCc1nc(-c2cnc3ccc(-c4ccc(N)nc4)cc3c2)no1 | 120 | > 555 | > 66700 | –
CCOC(=O)c1cnc2ccc(-c3cccc(N)c3)cc2c1 | 6730 | > 1 | > 7400 | –
CCOC(=O)c1cnc2ccc(-c3ccccc3N)cc2c1 | 6260 | > 1 | > 7400 | –
CCc1nc(-c2cnc3ccc(-c4ccc(Cl)cc4)cc3c2)no1 | 3020 | > 7 | > 22200 | –
CCc1nc(-c2cnc3ccc(-c4ccc(N)cc4)cc3c2)no1 [listing 2 of 2 here] | – | – | – | Activity (enterovirus D68 [4]): Active; Activity (enterovirus D68 [5]): Dde; Activity (enterovirus D68 [6]): Dde
CCCc1ccc(-c2ccc3ncc(-c4noc(CC)n4)cc3c2)cc1 | 530 | > 14 | > 7400 | –
CCc1nc(-c2cnc3ccc(-c4ccc(O)cc4)cc3c2)no1 | 190 | > 13 | > 2500 | –
CCOC(=O)c1cnc2ccc(-c3ccc(N)cc3)cc2c1 | 470 | > 16 | > 7400 | –
CCCCc1ccc(-c2ccc3ncc(C(=O)OCC)cc3c2)cc1 | 850 | > 9 | > 7400 | –
Cc1ccc(-c2ccc3ncc(-c4noc(C(F)(F)F)n4)cc3c2)cc1 | 450 | > 49 | > 22200 | –
CCCCc1ccc(-c2ccc3ncc(-c4noc(C(F)(F)F)n4)cc3c2)cc1 | 190 | > 39 | > 7400 | –
CCc1nc(-c2cnc3ccc(-c4ccc(N5CCOCC5)cc4)cc3c2)no1 | 11800 | > 17 | > 200000 | –
Fc1ccc(-c2ccc3ncc(-c4noc(C(F)(F)F)n4)cc3c2)cc1 | 1220 | > 6 | > 7400 | –
Nc1ccc(-c2ccc3ncc(-c4noc(C(F)(F)F)n4)cc3c2)cn1 | 180 | > 14 | > 2500 | –
CCc1nc(-c2cnc3ccc(-c4ccc(N)c(Cl)c4)cc3c2)no1 | 610 | > 12 | > 7400 | –
Cl.Nc1ccc(-c2ccc3ncc(-c4noc(C(F)(F)F)n4)cc3c2)cc1 | – | – | – | EC50 (enterovirus D68 [1]; rd): 100 nM; Ratio CC50/EC50 [2]: > 111; selectivity ratio [7]: > 123; selectivity ratio [8]: > 123; EC50 (enterovirus D68 [9]): 90 nM; selectivity ratio [10]: > 123; EC50 (enterovirus D68 [11]): 90 nM; EC50 (enterovirus D68 [12]): 90 nM
CCc1nc(-c2cnc3ccc(-c4ccc(NC(C)=O)cc4)cc3c2)no1 | 330 | > 22 | > 7400 | –
CCCCc1ccc(-c2ccc3ncc(-c4noc(C)n4)cc3c2)cc1 | 590 | > 4 | > 2500 | –
Cc1ccc(-c2ccc3ncc(-c4noc(C)n4)cc3c2)cc1 | 570 | > 13 | > 7400 | –
CCc1nc(-c2cnc3ccc(-c4ccc(F)cc4)cc3c2)no1 | 330 | > 22 | > 7400 | –
CCOC(=O)c1cnc2ccc(-c3ccc(C(C)C)cc3)cc2c1 | 1050 | > 2 | > 7400 | –
CN(C)c1ccc(-c2ccc3ncc(-c4noc(C(F)(F)F)n4)cc3c2)cc1 | 1350 | > 16 | > 22200 | –
CCCCc1nc(-c2cnc3ccc(-c4ccc(N)cc4)cc3c2)no1 | 710 | > 3 | > 2500 | –
